Shown are actives, neighbours in structure and some others; about 1.9% of the full set was active somewhere.
sPLA2-III inh – Inhibits HGIII-sPLA2 liposome hydrolysis, primary screen. Q9NZ20. 0.56% of 370,000 active. inhibition, % at 12.2 µM. QFRET BODIPY PC-A2 liposome hydrolysis, fluorescence. AID 743126;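 active means inhibition above mean plus 3 SD of compounds lying within the high and low control bounds, cut at about 19% in these data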
Target sequence (Q9NZ20 whole entry, looked up): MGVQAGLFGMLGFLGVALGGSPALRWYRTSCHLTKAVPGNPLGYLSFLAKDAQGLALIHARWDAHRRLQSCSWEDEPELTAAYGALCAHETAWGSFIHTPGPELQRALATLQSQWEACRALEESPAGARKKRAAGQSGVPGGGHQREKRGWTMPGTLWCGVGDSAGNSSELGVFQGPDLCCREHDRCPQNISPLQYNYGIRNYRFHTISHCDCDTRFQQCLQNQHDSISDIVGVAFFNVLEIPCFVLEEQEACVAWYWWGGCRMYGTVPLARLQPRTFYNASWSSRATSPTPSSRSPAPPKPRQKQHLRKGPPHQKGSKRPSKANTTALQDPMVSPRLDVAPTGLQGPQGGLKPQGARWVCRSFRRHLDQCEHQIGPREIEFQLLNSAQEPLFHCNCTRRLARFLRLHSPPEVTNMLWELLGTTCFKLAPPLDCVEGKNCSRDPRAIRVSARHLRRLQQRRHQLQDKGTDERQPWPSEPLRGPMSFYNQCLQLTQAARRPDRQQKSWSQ
Arrestin-AP2 inh – inhibitors of human beta-arrestin and AP2 interaction; inhibition, % at 10 µM; 0.31% of 340,000 active; FITC-arrestin peptide / GST-AP2 beads, flow cytometry; AP2 beta2 appendage carries R879A mutation;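 active means inhibition above a set limit, near 3 SD of compounds lacking own fluorescence, cut at about 54% in these data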
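Material – AP2 appendage R879A on GSH beads · Buffer or medium – PBS with 0.05% Tween 20 and 0.1% BSA · Probe or stimulus – fluorescein-tagged arrestin peptide at 50 nM final · Incubation – compound with beads 12 min RT, then probe 1 h RT · Detection – high-throughput flow cytometry of beads, ex 488, em 535 nm · Evaluation – percent response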
procasp3 activ – activates human procaspase-3; 0.11% of 330,000 active; activation, % at 8.5 µM; recombinant procaspase-3 D3A, Ac-DEVD-pNA absorbance 405 nm;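 active means activation above the mean of all tested compounds plus 3 SD, cut at about 21% in these data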
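Evaluation: percent activation relative to control range; Material: Procaspase-3 D3A mutant, all three cleavage aspartates alanine; Compound: single dose, 8.5 µM nominal compound, 0.8% DMSO; Replication: one well per compound; Signal: absorbance at 405 nm, 0 and 120 min; Schedule: 1 h preincubation plus 2 h reaction at 25 °C.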
PLCg1 inh – PLC-gamma1 (human) inhibition, primary screen; P19174; purified PLC-gamma1, fluorogenic substrate, fluorescence; inhibition, % at 12.2 µM; 0.84% of 370,000 active; AID 720700
PLC-beta3 inh – PLC-beta3 (human) inhibition, primary screen. inhibition, % at 12.2 µM. 0.18% of 370,000 active. Q01970. AID 720704. Purified PLC-beta3, fluorogenic substrate, fluorescence; in the data active means inhibition above about 11%
proCasp7 act – counter-screen: procaspase-7 (human) activation. AID 463210. activation, % at 8.5 µM. P55210. recombinant procaspase-7, Ac-DEVD-pNA absorbance 405 nm; D23A/D198A/D206A triple mutant, cannot self-cleave; scale: DMSO 0, 5 µM enzyme 100. 0.093% of 330,000 active;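 active means percent activation above the screen-wide mean plus 3 SD, cut at about 25% in these data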
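Assay system: Uncleavable procaspase-7 mutant enzyme; Input: 2 µM procaspase-7 mutant as dispensed; Also added: DEVD-pNA substrate; Medium: Zinc-free HEPES pH 7.4 with 300 mM NaCl, 0.01% Triton X-100; Timing: 1 h compound preincubation, 2 h substrate cleavage, 25 °C; Measured by: Epi-absorbance of released pNA at 405 nm, two timepoints.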
PLCgamma1 ctr – inhibits human PLC-gamma1 in PLC-beta3 counter-screen. shares compounds with PLCg1 inh. AID 743258. 3.1% of 3,300 active. inhibition, % at 12.3 µM. purified PLC-gamma1, fluorogenic substrate, fluorescence
PLCb3 confirm – human PLC-beta3 inhibition, confirmation; shares compounds with PLCg1 inh; purified PLC-beta3, fluorogenic substrate fluorescence; inhibition, % at 12.3 µM; 1% of 3,300 active; in the data active means inhibition above about 11%
A number is an active result; . = inactive; / = not tested or not shown. Unless noted, no stated cut-off is given here; in the data, active means inhibition above about 9.5%; inactive means the rest.

SMILES	sPLA2-III inh	Arrestin-AP2 inh	procasp3 activ	PLCg1 inh	PLC-beta3 inh	proCasp7 act	PLCgamma1 ctr	PLCb3 confirm
O=C(COc1ccccc1)N=C1SC2CS(=O)(=O)CC2N1c1ccc(F)cc1F (stereo not given)	.	.	.	10	.	.	.	.
CC(C)CNC(=O)C1CCN(Cc2ccc(OCc3ccccc3)cc2)CC1	.	.	.	11.8	.	.	.	.
O=C(Nc1nc(C2C3CC4CC(C3)CC2C4)cs1)c1cc2cc([N+](=O)[O-])ccc2oc1=O (stereo not given)	.	.	.	14	.	.	.	.
CN(N=Cc1ccc(N(C)C)cc1)C(=O)c1ccccc1N	.	/	/	.	.	/	/	/
O=c1[nH]cc(Cc2ccccc2)c(=O)[nH]1	.	/	/	.	.	/	/	/
O=C(N[C@H]1C[C@@H]2O[C@@H](CO)CC[C@@H]2O[C@@H]1CCc1ccc(-c2cccnc2)cc1)c1cccc(F)c1	.	/	/	.	.	/	/	/
O[C@H](COc1ccccc1)CN1CCC(C(O)(c2ccccc2)c2ccccc2)CC1	.	/	/	.	12	/	.	.
O=C(COc1ccccc1)N=C1SC2CS(=O)(=O)CC2N1c1ccccc1F (stereo not given)	.	.	.	.	.	.	/	/
CCn1ccnc1CN(C)Cc1cn(-c2cccc(C)c2)nc1-c1cccc(F)c1	.	.	.	.	.	.	/	/
Cc1cccc(NC(=O)CN2C(=O)CCSc3ccccc32)c1C	.	/	/	.	.	/	/	/
O=C1C[C@@H](c2ccccc2)N=C2N(Cc3ccc4c(c3)OCO4)C/C(=C/c3ccccc3)N12	.	/	/	.	.	/	/	/
Cc1ncc([N+](=O)[O-])n1CCOC(=O)c1ccccc1	.	.	.	10.1	12.5	.	.	.
Cc1cc(C(=O)N2CCN(c3ccc([N+](=O)[O-])cc3)CC2)no1	.	.	.	9.5	.	.	.	.
Brc1ccc(OCCOCCN2CCOCC2)cc1	.	.	.	.	.	.	/	/
COc1cccc(S(=O)(=O)Nc2ccc3c(c2)OCCO3)c1	.	.	/	9.6	.	/	.	.
S=C(Nc1ccccc1)c1ccccn1	.	.	.	11.2	12.4	.	.	.
C[C@H]1COc2cc(Br)ccc2S(=O)(=O)N1Cc1cn(Cc2ccc(Cl)cc2)nn1	.	/	/	.	.	/	/	/
CCCCc1nc2ccccc2c(=O)n1NC(=O)c1c(O)c2c(n(CC(C)C)c1=O)CCCC2	.	.	/	12.5	.	/	.	.
COc1ccc2c(c1)OC[C@H]1[C@H]2N2C(=O)c3cc(Cl)ccc3NC(=O)[C@@]2(C)[C@H]1c1ccccc1	/	.	.	/	/	.	/	/
Cc1ccccc1-c1cc2c(nn1)-c1ccccc1C2=O	.	.	.	.	12	.	.	.
CC(C)C[C@H](NC(=O)c1[nH]cnc1C(=O)N[C@@H](C)C(=O)OC(C)(C)C)C(=O)OCc1ccccc1	.	.	.	.	.	.	/	/
CCOC(=O)C1CCN(C(=O)c2c(-c3c(F)cccc3Cl)noc2C)CC1	.	.	.	10.2	.	.	.	.
Cc1cc(C(=O)N2CCN(c3ccccc3)CC2)no1	/	.	.	/	/	.	/	/
O=C(c1cc2cc([N+](=O)[O-])ccc2oc1=O)n1cccn1	.	.	.	.	.	.	/	/
CCCN(CC1CC1)S(=O)(=O)c1ccc(S(N)(=O)=O)cc1	.	.	.	12	.	.	.	.
SMILES	sPLA2-III inh	Arrestin-AP2 inh	procasp3 activ	PLCg1 inh	PLC-beta3 inh	proCasp7 act	PLCgamma1 ctr	PLCb3 confirm
COc1cccc(CCNC(=O)CCc2nc(-c3ccccc3F)no2)c1	.	/	/	.	.	/	/	/
COc1cccc(C(C(=O)NCc2ccccc2)N2CCN(c3ccccc3F)CC2)c1OC (stereo not given)	.	/	/	.	.	/	/	/
CCOC(=O)C1(Cc2cccc(Cl)c2)CCCN(C(=O)c2cccc(C)n2)C1 (stereo not given)	.	.	.	.	.	.	/	/
c1ccc(CN2CCN(C(c3ccccc3)c3ccccc3)CC2)cc1	.	.	.	10.7	.	.	.	.
Nc1cc(S(=O)(=O)O)cc([N+](=O)[O-])c1O	.	.	.	33	.	.	64	.
CCCC(O)(CCC)C(=O)NN(C(=O)CCl)c1ccccc1	.	.	.	9.7	.	.	.	.
CC(C)N(Cc1cn(Cc2ccccc2)nn1)S(=O)(=O)c1ccccc1Br	.	/	/	.	.	/	/	/
Cc1cc(-c2nc(C)c(C(=O)NNS(=O)(=O)c3ccc(Cl)cc3Cl)s2)no1	.	.	.	.	.	.	/	/
O=S(=O)(Nc1ccc(O)cc1)c1cccc2cccnc12	.	.	.	.	.	.	/	/
CCCC(C)C(=O)Nc1cc([N+](=O)[O-])ccc1Cl (stereo not given)	.	.	.	.	.	.	/	/
Cc1ccccc1C(=O)NCC(=O)NC1CC1	.	.	.	.	.	.	/	/
C/C(=N/NC(=O)c1cccs1)c1cccc(N)c1	.	.	.	11	.	.	.	.
S=c1[nH]nc(-c2ccc(Cl)cc2Cl)n1-c1ccccc1	.	.	.	.	.	.	/	/
CCOC(=O)c1c(S(=O)(=O)Nc2ccc(F)cc2Cl)c(C)n(C)c1C	.	.	.	11	.	.	.	.
O=C(O)C1CCCCC1C(=O)Nc1nccs1 (stereo not given)	.	.	.	12	.	.	.	.
O=C(O)CNC(=O)C1(NC(=O)OCc2ccccc2)CCCC1	.	.	/	.	17	/	.	.
OC(COc1ccc(OCc2ccccc2)cc1)CN1CCOCC1 (stereo not given)	.	.	.	9.7	.	.	.	.
Cc1c(Br)c(O)c(Br)c2sc(=O)oc12	.	.	.	9.9	.	.	.	.
COc1ccc(S(=O)(=O)N2CCOCC2)cc1NC(=O)c1c(-c2ccccc2)noc1C	.	.	/	.	.	/	/	/
O=C(Oc1ccc([N+](=O)[O-])cc1)C1CC(=O)N(c2ccc3c(c2)OCCO3)C1 (stereo not given)	.	.	.	13	.	.	.	.
O=C1Nc2ccccc2C1=Nc1cccc([N+](=O)[O-])c1	.	.	.	.	.	.	/	/
CC(C)CC(=O)NC(=S)Nc1nc(-c2cccc3ccccc23)cs1	.	.	.	16	.	.	.	.

Compound activity deposited in PubChem BioAssay by several laboratories.
